We go through 22 compounds from ChEMBL document CHEMBL1149197, “Design and synthesis of beta-amino-alpha-hydroxy amide derivatives as inhibitors of MetAP2 and HUVEC growth” (Bioorg Med Chem Lett, 2004).

Holding throughout (assay type): functional
The subject of test [1] is HUVEC. As to the kind of experiment: Anti-proliferative activity against human umbilical vein endothelial cells (HUVECs). In short, it runs like this:
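HUVECs seeded at 1500 cells/well and cultured 24 h at 37 °C, then exposed to a dose-response series of compound for 24 h. Proliferation was read as ³H-thymidine incorporation by scintillation proximity assay. GI₅₀ was taken from plots of percent-of-control ³H-thymidine uptake versus compound concentration.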

The test system of test [2] is HUVEC. As to the kind of experiment: In vitro anti-proliferative activity against human umbilical vein endothelial cells at 5 uM. The conditions noted are these: for inhibition of growth at 5 µM: Homo sapiens, HUVEC, read-out: GI.
For test [3], the species on record is Bos taurus. Kind of test: Anti-proliferative activity against calf endothelial cells. The conditions noted are these: endothelial cell.

SMILES strings stand for the structures. Values after ≈ are worked out from the molar mass of the structure shown.

As usually defined, the GI50 is the concentration giving 50% growth inhibition. The low end stands for greater sensitivity of the cells, the high end for lower sensitivity of the cells. Regarding `COc1cc(/C=C/C(=O)Nc2ccc(NC(=O)[C@@H](O)[C@H](N)CC3CCCCC3)cc2)cc(OC)c1OC` (stereo in doubt), the GI50 in test [1] was found to be 2 µM. Further, the “growth inhibition (GI)” value in test [2] is reported as 96%.
As for `COc1cc(NC(=O)[C@@H](O)[C@H](N)CC2CCCCC2)ccc1NC(=O)/C=C/c1cc(OC)c(OC)c(OC)c1`, the GI50 in test [1] (Homo sapiens, HUVEC) was determined as 1.2 µM. The inhibition of growth at 5 µM in test [2] is > 98%.
`CCOc1ccc(/C=C/C(=O)Nc2ccc(NC(=O)[C@@H](O)[C@H](N)CCc3ccccc3)cc2)cc1` showed a GI50 in test [1] (Homo sapiens, HUVEC) of 1.8 µM. Moreover, the inhibition of growth at 5 µM in test [2] is > 98%.
The matching figures for `COc1cc(/C=C/C(=O)Nc2ccc(NC(=O)[C@@H](O)[C@H](N)CCC3CCCCC3)cc2)cc(OC)c1OC`: 0.8 µM and > 98%.
With `CCSCCC(N)C(O)C(=O)Nc1ccc(NC(=O)/C=C/c2ccc(OC)cc2)cc1` (single isomer, unassigned), the inhibition of growth at 5 µM in test [2] was 43%.
In turn, `COc1cc(/C=C/C(=O)Nc2ccc(NC(=O)[C@@H](O)[C@H](N)CCc3ccccc3)c(C)c2)cc(OC)c1OC` returned a GI50 in test [1] (Homo sapiens, HUVEC) of 2.3 µM. The inhibition of growth at 5 µM in test [2] was 92%.
Consider `COc1cc(/C=C/C(=O)Nc2ccc(NC(=O)[C@@H](O)[C@H](N)CCc3ccccc3)cc2)cc(OC)c1OC`, for which the GI50 in test [1] (Homo sapiens, HUVEC) is 0.85 µM. The inhibition of growth at 5 µM in test [2] was > 98%.
On to `CCSCC[C@@H](N)[C@H](O)C(=O)Nc1ccc(NC(=O)c2cc(OC)c(OC)c(OC)c2)cc1` (single isomer, unassigned), for which the inhibition of growth at 5 µM in test [2] was found to be 20%.
Take `COc1cc(/C=C/C(=O)NC2CCC(NC(=O)[C@@H](O)[C@H](N)CC3CCCCC3)CC2)cc(OC)c1OC` (some centres not stated): the inhibition of growth at 5 µM in test [2] is 52%.
As for `CCOc1ccc(/C=C/C(=O)Nc2ccc(NC(=O)C(O)C(N)CCSCC)cc2)cc1` (single isomer, unassigned), in test [2], the inhibition of growth at 5 µM was found to be 91%.
One may read the IC50 as the concentration at which inhibition is half-maximal. In test [3], `COc1cc(/C=C/C(=O)O[C@@H]2CC[C@]3(CO3)[C@@H]([C@]3(C)O[C@H]3CCC=C(C)C)[C@@H]2OC)cc(OC)c1OC` had an IC50 of 3e-05 ng/mL (≈ 5.81e-05 nM).
Turning to `CCSCC[C@@H](N)[C@H](O)C(=O)Nc1ccc(NC(=O)c2ccc(OC)cc2)cc1` (single isomer, unassigned), the inhibition of growth at 5 µM in test [2] came to 15%.
On to `CCOc1ccc(/C=C/C(=O)Nc2ccc(NC(=O)[C@@H](O)[C@H](N)CC3CCCCC3)cc2)cc1`, for which halving of growth in test [1] (Homo sapiens, HUVEC) (GI50) required 1 µM. Further, the inhibition of growth at 5 µM in test [2] was > 98%.
Consider `CCSCC[C@@H](N)[C@H](O)C(=O)Nc1ccccc1`, for which the inhibition of growth at 5 µM in test [2] was 0%.
With `COc1cc(/C=C/C(=O)Nc2ccc(NC(=O)[C@@H](O)[C@H](N)CC3CCCCC3)cc2C)cc(OC)c1OC`, the 50% growth inhibitory concentration (GI50) in test [1] (Homo sapiens, HUVEC) was 1.8 µM. The inhibition of growth at 5 µM in test [2] was > 98%.
Take `CCSCCC(N)C(O)C(=O)Nc1ccc(NC(=O)/C=C/c2ccccc2)cc1` (single isomer, unassigned): the inhibition of growth at 5 µM in test [2] is 48%.
In the case of `CCOc1ccc(CCC(=O)Nc2ccc(NC(=O)[C@@H](O)[C@H](N)CC3CCCCC3)cc2)cc1`, the inhibition of growth at 5 µM in test [2] came out at 42%.
For the compound `COc1cc(/C=C/C(=O)Nc2ccc(NC(=O)[C@@H](O)[C@H](N)Cc3ccccc3)cc2)cc(OC)c1OC`, the inhibition of growth at 5 µM in test [2] was 93%.
As for `CCSCC[C@@H](N)[C@H](O)C(=O)Nc1ccc(NC(=O)/C=C/c2cc(OC)c(OC)c(OC)c2)cc1`, the inhibition of growth at 5 µM in test [2] was 89%.
For the compound `COc1cc(/C=C/C(=O)Nc2ccc(NC(=O)[C@@H](O)[C@H](N)CC3CCCCC3)cc2)cc(OC)c1OC` (stereo in doubt; 11), the GI50 in test [1] turned out to be 0.67 µM. Moreover, the inhibition of growth at 5 µM in test [2] was > 98%.
In the case of `COc1cc(/C=C/C(=O)NC2CCC(NC(=O)[C@@H](O)[C@H](N)CCc3ccccc3)CC2)cc(OC)c1OC` (some centres not stated), in test [2], the inhibition of growth at 5 µM is 46%.
On to `COc1cc(NC(=O)/C=C/c2cc(OC)c(OC)c(OC)c2)ccc1NC(=O)[C@@H](O)[C@H](N)CCc1ccccc1`, for which halving of growth in test [1] (Homo sapiens, HUVEC) (GI50) required 0.7 µM. Further, in test [2], the inhibition of growth at 5 µM was > 98%.
